Measured values reported in paper PMC411066 (BMC Medicine, 2004).
“And” between values parts separate entries of the source, which are not always exact repeats. Equal entries are not always repeated.

What was measured:
[1] = Serum digoxin; format: in vivo, human
How it was run: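 Trough serum samples at steady state from 618 digoxin-monitoring patients, assayed by fluorescence polarization immunoassay. Orally given comedications were classed as P-gp inhibitors by PubMed search: Class I, documented in vivo effect on digoxin kinetics; Class II, in vitro inhibition only. Means ± SE from a General Linear Model adjusted for age, sex, digoxin dose and total prescribed drugs, covariates at their means.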

[2] = tested on: P-gp; settings: cited from earlier work

Adjusted S-digoxin mean ± SE ([1]; patients taking one Class I P-gp inhibitor, N = 96) | Adjusted S-digoxin mean ± SE ([1]; patients taking one P-gp inhibitor, N = 204, multivariate) | S-digoxin with Class II P-gp inhibitors compared with no P-gp inhibitors ([1]; patients taking one or two Class II P-gp inhibitors, differences not significant in the multivariate model) | Adjusted S-digoxin mean ± SE ([1]; patients taking three P-gp inhibitors, N = 8, multivariate) | Adjusted S-digoxin mean ± SE ([1]; patients taking two P-gp inhibitors, N = 78, multivariate) | S-digoxin mean ± SE ([1]; patients with concomitant P-gp inhibitors, all patients on spironolactone excluded) | Adjusted S-digoxin mean ± SE ([1]; patients with ≥ 1 P-gp inhibitor, N = 290, adjusted for age, sex, digoxin dose and total number of prescribed drugs) | SMILES | Adjusted S-digoxin mean ± SE ([1]; patients taking two Class I P-gp inhibitors, N = 17) | In vitro P-gp inhibition [2]
1.65 ± 0.07 nmol/L | 1.51 ± 0.05 nmol/L | tended to have elevated S-digoxin levels | 2.00 ± 0.25 nmol/L | 1.59 ± 0.08 nmol/L | 1.46 ± 0.05 nmol/L | 1.55 ± 0.04 nmol/L | C[C@H]1O[C@@H](O[C@H]2[C@@H](O)C[C@H](O[C@H]3[C@@H](O)C[C@H](O[C@H]4CC[C@@]5(C)[C@H](CC[C@@H]6[C@@H]5C[C@@H](O)[C@]5(C)[C@@H](C7=CC(=O)OC7)CC[C@]65O)C4)O[C@@H]3C)O[C@@H]2C)C[C@H](O)[C@@H]1O [digoxin] | 1.83 ± 0.07 nmol/L and 1.83 ± 0.17 nmol/L | –
– | – | – | – | – | – | – | CC[C@H](C)C(=O)O[C@H]1C[C@H](O)C=C2C=C[C@H](C)[C@H](CC[C@@H](O)C[C@@H](O)CC(=O)O)[C@H]21 [pravastatin] | – | not an in vitro P-gp inhibitor
